Laboratory results published in PubChem BioAssay AID624012 (Broad Institute, 2012).
“And” between values parts separate entries of the source, which are not always exact repeats. Equal entries are not always repeated.

What follows are compounds tested on S. cerevisiae growth in glycerol medium, OD600, 48 h (assay: S. cerevisiae growth inhibition on glycerol, dose response, glycerol medium, plate reader, dry powder, set 4 (AID 624012)).
How it was run: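 Test system: Saccharomyces cerevisiae yeast whole cells, growth on glycerol; Buffer or medium: CSM medium with glycerol as carbon source; Dosing: test compounds delivered into wells by pin transfer; Timing: 48 h exposure, 30 °C; Signal: optical density at 600 nm (absorbance); Benchmarks: positive control Amphotericin B at 10 µM.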

Question: For CCOC(=O)N1C(=O)C2(CCCCC2)N(c2ccc(C#N)cc2)C1=S, which AC50 is on record?
Answer: Its AC50 is 3.65 nM.

Question: With C/C=C/[C@@H]1[C@H]2C[C@@H](C)CC[C@@H]2C(C)=C[C@H]1C(=O)c1c(O)c(-c2ccc(O)cc2)c[nH]c1=O as the compound, how does the AC50 read?
Answer: The AC50 was 27.5 nM.

Question: With CC1/C=C/C=C\C=C\C=C\C=C\C=C\C=C\C(O[C@H]2OC(C)C(O)C(N)C2O)CC2OC(O)(CC(O)CC(O)C(O)CCC(O)CC(O)CC(=O)OC(C)C(C)C1O)CC(O)C2C(=O)O (stereo partly drawn) as the compound, how does the AC50 read?
Answer: Its AC50 is 274 nM.

Question: With CCOC(=O)N1C(=O)C2(CCCCC2)N(c2cccc(C)c2)C1=S as the compound, how does the AC50 read?
Answer: Its AC50 is 18.1 nM.

Question: With CCOC(=O)N1C(=O)C2(CCCCC2)N(c2ccc(F)cc2)C1=S as the compound, how does the AC50 read?
Answer: The AC50 was 3.97 nM.

Question: How did the AC50 turn out when CCOC(=O)N1C(=O)C2(CCCCC2)N(c2ccc(Cl)cc2)C1=S was run?
Answer: The AC50 was 5.77 nM.

Question: For CCOC(=O)N1C(=O)C2(CCCCC2)N(c2ccccc2)C1=S, which AC50 is on record?
Answer: Its AC50 is 14.6 nM.

Question: Which AC50 does the source give for CCOC(=O)N1C(=O)C2(CCCCC2)N(c2ccc(C)cc2)C1=S here?
Answer: Its AC50 is 10.8 nM and 6.97 nM.
